Data as given in ChEMBL document CHEMBL4715759, “Synthesis, biological evaluation and molecular modeling study of thiadiazolo[3,2-a][1,3]diazepine analogues of HIE-124 as a new class of short acting hypnotics” (Eur J Med Chem, 2016).
Activity calls are given as the source filed them. No cut-off for these calls is given here.

Tests used:
[1] = test system: Mus musculus; assay: Hypnotic activity in mouse assessed as onset of sleep time at 1.6 mmol/Kg, ip by righting reflex; assay type: functional
Outline: (§1)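 Mice were first checked for an intact righting reflex. Single i.p. doses of 0.2–2 mmol/kg were given in DMSO (up to 1 ml/kg), or as a 0.25% aqueous carboxymethylcellulose suspension (up to 10 ml/kg) for larger doses, with vehicle controls. Each mouse was placed under a 30-cm glass funnel and monitored visually and by video. Onset of sleep was timed. Duration ended at regain of the righting reflex 3 times within 1 min. Minimal effective dose recorded; n=6.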

[2] = test system: Mus musculus; assay: Hypnotic activity in mouse assessed as duration of sleep time at 1.6 mmol/Kg, ip by righting reflex; assay type: functional, organism-based; outline: as §1
[3] = Therapeutic Index, ratio of LD50 of Toxicity in iv dosed mouse to minimum effective hypnotic dose in mouse; assay type: organism-based; conditions: in vivo, read-out: TI
[4] = test system: Mus musculus; assay: Hypnotic activity in mouse assessed as onset of sleep time at 0.03 mmol/Kg, ip in presence of 0.06 mmole/kg thiopenetal by righting reflex; assay type: functional
Outline: (§2)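 Mice received a test compound (0.03–0.06 mmol/kg) together with thiopental sodium (0.06 mmol/kg), both i.p. Vehicle was DMSO (up to 1 ml/kg), or 0.25% aqueous sodium carboxymethylcellulose suspension for larger doses (up to 10 ml/kg). Each mouse was kept under a 30-cm glass funnel and watched visually and on video. Sleep onset was timed. Duration ended when the righting reflex was regained 3 times within one minute. n=6.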

[5] = test system: Mus musculus; assay: Hypnotic activity in mouse assessed as onset of sleep time at 0.4 mmol/Kg, ip by righting reflex; assay type: functional; outline: as §1
[6] = test system: Mus musculus; assay: Hypnotic activity in mouse assessed as duration of sleep time at 0.03 mmol/Kg, ip in presence of 0.06 mmole/kg thiopenetal by righting reflex; assay type: functional; outline: as §2
[7] = test system: Mus musculus; assay: Hypnotic activity in mouse assessed as duration of sleep time at 0.4 mmol/Kg, ip by righting reflex; assay type: functional; outline: as §1
[8] = test system: Mus musculus; assay: Hypnotic activity in mouse assessed as duration of sleep time at 1 mmol/Kg, ip by righting reflex; assay type: functional; outline: as §1
[9] = test system: Mus musculus; assay: Hypnotic activity in mouse assessed as onset of sleep time at 1 mmol/Kg, ip by righting reflex; assay type: functional; outline: as §1
[10] = test system: Mus musculus; assay: Hypnotic activity in mouse assessed as onset of sleep time at 0.8 mmol/Kg, ip by righting reflex; assay type: functional; outline: as §1
[11] = test system: Mus musculus; assay: Hypnotic activity in mouse assessed as duration of sleep time at 0.8 mmol/Kg, ip by righting reflex; assay type: functional; outline: as §1
[12] = test system: Mus musculus; assay: Hypnotic activity in mouse assessed as onset of sleep time at 0.2 mmol/Kg, ip by righting reflex; assay type: functional
Outline: (§3)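 Mice screened for intact righting reflex, then dosed i.p. (0.2–2 mmol/kg range; DMSO up to 1 ml/kg, or larger doses suspended in 0.25% aqueous Na-CMC up to 10 ml/kg). Each mouse was held under a 30-cm glass funnel and monitored visually and by video. Onset was recorded at loss of righting reflex. Sleep ended when the reflex was regained 3 times within one minute. n=6.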

[13] = test system: Mus musculus; assay: Hypnotic activity in mouse assessed as duration of sleep time at 0.2 mmol/Kg, ip by righting reflex; assay type: functional; outline: as §3
[14] = test system: Mus musculus; assay: Hypnotic activity in mouse assessed as onset of sleep time at 0.05 mmol/Kg, ip in presence of 0.06 mmole/kg thiopenetal by righting reflex; assay type: functional; outline: as §2
[15] = test system: Mus musculus; assay: Hypnotic activity in mouse assessed as duration of sleep time at 0.06 mmol/Kg, ip in presence of 0.06 mmole/kg thiopenetal by righting reflex; assay type: functional; outline: as §2
[16] = test system: Mus musculus; assay: Hypnotic activity in mouse assessed as duration of sleep time at 0.05 mmol/Kg, ip in presence of 0.06 mmole/kg thiopenetal by righting reflex; assay type: functional; outline: as §2
[17] = test system: Mus musculus; assay: Hypnotic activity in mouse assessed as onset of sleep time at 0.06 mmol/Kg, ip in presence of 0.06 mmole/kg thiopenetal by righting reflex; assay type: functional; outline: as §2

With `Cc1ccc(C2=NN3CCCC(=O)N=C3S2)cc1` the Time [1] was 20 min, the Activity [2] was “inactive” and the selectivity ratio [3] was 1.25.
Work on `O=C1CCCN2N=C(c3ccc(Br)cc3)SC2=N1` yielded a Time [4] of 3.1 min, a Time [5] of 43.4 min and a Time [6] of 75 min. For the same molecule, the Activity [7] was “inactive” and the selectivity ratio [3] was 1.5.
In the case of `CC1=NN2CCCC(=O)N=C2S1`, the Time [8] is reported as 6 min, the selectivity ratio [3] is reported as 3.55 and the Time [9] is reported as 25 min.
`O=C1CCCN2N=C(C(F)(F)F)SC2=N1` gave a Time [10] of 14 min, a selectivity ratio [3] of 3.32 and a Time [11] of 14 min.
Molecule `CCCC(C)C1(CC)C(=O)[N-]C(=S)NC1=O.[Na+]` (centres undefined) [THIOPENTAL SODIUM] has a Time [12] of 2 min, a Time [13] of 45 min and a selectivity ratio [3] of 6.1.
For `O=C1CCCN2N=C(c3ccccc3)SC2=N1`, the Time [14] was 15 min, the Time [15] was 62.5 min and the Time [5] was 6.4 min. For the same molecule, the Time [16] was 5 min, the Time [7] was 94.8 min and the selectivity ratio [3] was 6.62. It also gave a Time [17] of 7.5 min.
